Assay [1] concerns the target Histone deacetylase (HDAC1 and HDAC2) (Homo sapiens, UniProt Q13547+Q92769). As to the kind of experiment: Inhibition of HDAC1/2 from human HeLa cells nuclear extract by cell free fluorimetric assay. It counts as cell-based.
Assay [2] deals with T1, Protein deacetylase HDAC6 (Homo sapiens, UniProt Q9UBN7).
T1 sequence (Q9UBN7 whole entry): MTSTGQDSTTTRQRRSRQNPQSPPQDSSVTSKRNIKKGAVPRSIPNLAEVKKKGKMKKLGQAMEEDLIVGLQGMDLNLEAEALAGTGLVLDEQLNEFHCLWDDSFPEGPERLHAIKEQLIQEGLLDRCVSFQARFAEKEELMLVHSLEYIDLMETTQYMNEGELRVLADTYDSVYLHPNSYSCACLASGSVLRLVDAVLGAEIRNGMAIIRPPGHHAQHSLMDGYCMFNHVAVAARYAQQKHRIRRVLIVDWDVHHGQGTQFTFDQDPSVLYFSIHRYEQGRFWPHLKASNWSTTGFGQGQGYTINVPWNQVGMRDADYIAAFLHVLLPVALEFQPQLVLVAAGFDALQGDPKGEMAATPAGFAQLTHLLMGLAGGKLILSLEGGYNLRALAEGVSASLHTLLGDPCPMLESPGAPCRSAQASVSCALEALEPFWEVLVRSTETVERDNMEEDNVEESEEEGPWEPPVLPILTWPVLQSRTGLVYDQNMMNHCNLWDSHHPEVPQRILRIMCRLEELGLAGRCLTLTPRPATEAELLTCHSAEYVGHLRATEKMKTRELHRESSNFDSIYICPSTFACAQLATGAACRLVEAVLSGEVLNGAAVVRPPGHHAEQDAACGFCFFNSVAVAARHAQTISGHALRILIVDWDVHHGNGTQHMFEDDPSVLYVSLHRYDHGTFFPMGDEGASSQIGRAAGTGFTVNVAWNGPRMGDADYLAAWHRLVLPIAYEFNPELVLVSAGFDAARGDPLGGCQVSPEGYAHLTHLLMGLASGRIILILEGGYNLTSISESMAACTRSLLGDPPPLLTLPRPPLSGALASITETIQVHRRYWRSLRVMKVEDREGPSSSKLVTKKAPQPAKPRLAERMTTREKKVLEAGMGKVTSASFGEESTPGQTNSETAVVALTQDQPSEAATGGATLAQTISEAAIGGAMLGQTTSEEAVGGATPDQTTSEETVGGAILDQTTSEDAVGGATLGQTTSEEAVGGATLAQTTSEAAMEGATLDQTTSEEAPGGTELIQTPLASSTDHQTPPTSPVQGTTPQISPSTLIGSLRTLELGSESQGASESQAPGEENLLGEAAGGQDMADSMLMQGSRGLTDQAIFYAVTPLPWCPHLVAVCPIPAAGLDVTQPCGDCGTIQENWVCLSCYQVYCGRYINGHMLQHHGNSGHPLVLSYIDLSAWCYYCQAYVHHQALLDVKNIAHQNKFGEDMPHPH
In words: Inhibition of HDAC6 from human HeLa cells nuclear extract by cell free fluorimetric assay.

The subject of another assay is SK-MES-1. As to the kind of experiment: Cytotoxicity against human SKMES1 cells after 72 hrs by trypan blue exclusion assay. As to conditions: SK-MES-1, 72 h. It counts as functional, cell-based.
A further assay deals with NCI-H69. In words: Cytotoxicity against human NCI-H69 cells after 72 hrs by trypan blue exclusion assay. It counts as functional, cell-based. To be noted: NCI-H69, 72 h.
The test system of a further assay is DU-145. In words: Cytotoxicity against human DU145 cells after 72 hrs by trypan blue exclusion assay. In kind it is functional, cell-based. To be noted: DU-145, 72 h. The gist of the method:
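DU-145 prostate cancer cells kept in recommended complete medium at 37 °C, 5% CO₂, passaged 24 h before dosing. Compounds taken from 10 mM DMSO stocks and diluted in DMSO plus fresh medium, final DMSO 0.1%; control wells got fresh medium only. Viability read by trypan blue staining after 72 h. EC₅₀ = concentration giving 50% loss of viability, from duplicate of four simultaneous experiments.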

Assay [3] can be described thus: Cytotoxicity against human primary lung fibroblasts after 72 hrs by trypan blue exclusion assay. In kind it is ADME, cell-based. To be noted: Fibroblast.
For the next assay, the system named is HMEC. In words: Cytotoxicity against HMEC after 72 hrs by trypan blue exclusion assay. It counts as ADME, cell-based. To be noted: Homo sapiens.
The target of a further assay is T2, Histone deacetylase 8 (Homo sapiens, UniProt Q9BY41).
T2 sequence (Q9BY41 whole entry): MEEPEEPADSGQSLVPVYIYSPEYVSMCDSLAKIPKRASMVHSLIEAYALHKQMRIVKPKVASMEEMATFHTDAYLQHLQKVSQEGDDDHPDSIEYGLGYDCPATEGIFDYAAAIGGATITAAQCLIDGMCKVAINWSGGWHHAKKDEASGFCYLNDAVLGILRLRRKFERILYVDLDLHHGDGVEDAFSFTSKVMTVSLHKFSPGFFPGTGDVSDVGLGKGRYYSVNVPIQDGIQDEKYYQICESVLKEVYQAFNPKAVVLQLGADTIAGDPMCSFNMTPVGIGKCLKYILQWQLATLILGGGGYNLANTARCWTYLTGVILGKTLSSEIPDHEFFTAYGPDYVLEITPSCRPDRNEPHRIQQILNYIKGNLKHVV
In words: Inhibition of HDAC8 from human HeLa cells nuclear extract by cell free fluorimetric assay.

pEC50, pIC50: −log10 of the molar value.

Here are results for four molecules from ChEMBL document CHEMBL1139366, “Non-peptide macrocyclic histone deacetylase inhibitors” (J Med Chem, 2009).

`CC[C@H]1OC(=O)[C@H](C)[C@@H](O)[C@H](C)[C@@H](O[C@@H]2O[C@H](C)C[C@H](N(C)Cc3ccc(-c4cn(CCCCCCC(=O)NO)nn4)cc3)[C@H]2O)[C@](C)(OC)C[C@@H](C)C(=O)[C@H](C)[C@@H](O)[C@]1(C)O`: in assay [1], the IC50 stood at 0.0019 µM. Besides, the pIC50 in assay [2] is 6.83. Also, the pEC50 is 5.89 in the assay on SK-MES-1; 5.83 in the assay on NCI-H69; 5.98 in the assay with DU-145; under 5.00 in assay [3]; under 5.00 in the assay on HMEC.

In assay [1], `CC[C@H]1OC(=O)[C@H](C)[C@@H](O[C@H]2C[C@@](C)(OC)[C@@H](O)[C@H](C)O2)[C@H](C)[C@@H](O[C@@H]2O[C@H](C)C[C@H](N(C)Cc3ccc(-c4cn(CCCCCCC(=O)NO)nn4)cc3)[C@H]2O)[C@](C)(O)C[C@@H](C)CN(C)[C@H](C)[C@@H](O)[C@]1(C)O` showed an IC50 of 0.0139 µM. Besides, the pIC50 on Histone deacetylase 8 was 6.00; in assay [2], 7.11. Further, the pEC50 was 5.63 with SK-MES-1; 5.46 in the assay with NCI-H69; 5.73 in the assay on DU-145; under 5.00 in assay [3]; under 5.00 in the assay on HMEC.

In assay [1], `CC[C@H]1OC(=O)[C@H](C)[C@@H](O)[C@H](C)[C@@H](O[C@@H]2O[C@H](C)C[C@H](N(C)Cc3ccc(-c4cn(CCCCCCC(=O)NO)nn4)cc3)[C@H]2O)[C@](C)(O)C[C@@H](C)CN(C)[C@H](C)[C@@H](O)[C@]1(C)O` registered an IC50 of 0.0106 µM. Moreover, the results for the pIC50 (against Histone deacetylase 8; in assay [2]) were 5.99 and 6.93, respectively. The pEC50 with SK-MES-1 is 5.59; in the assay with NCI-H69 it was 5.52; in the assay with DU-145, 5.71; in assay [3] it was under 5.00; in the assay on HMEC, under 5.00.

In turn, `CC[C@H]1OC(=O)[C@H](C)[C@@H](O[C@H]2C[C@@](C)(OC)[C@@H](O)[C@H](C)O2)[C@H](C)[C@@H](O[C@@H]2O[C@H](C)C[C@H](N(C)Cc3ccc(-c4cn(CCCCCCC(=O)NO)nn4)cc3)[C@H]2O)[C@](C)(OC)C[C@@H](C)C(=O)[C@H](C)[C@@H](O)[C@]1(C)O` had an IC50 in assay [1] of 0.0041 µM. Moreover, the pIC50 in assay [2] was 7.05. The pEC50 with SK-MES-1 is 5.88; with NCI-H69 it was 5.84; in the assay on DU-145, 5.95; in assay [3], under 5.00; in the assay with HMEC, under 5.00.

One may read the IC50 as the concentration that gives 50% inhibition. A high value points to lower potency. What is called pIC50 is −log10 of the IC50, conventionally taken in molar units. Read a high pIC50 as a small IC50. Broadly, the pEC50 is the negative decadic logarithm of the EC50, by convention in mol/L. Read a low pEC50 as a high EC50.
